HKDC1 inh – inhibitors of human hexokinase HKDC1; AID 493160; recombinant HKDC1, G6PDH/diaphorase resazurin coupled fluorescence; 340,000 compounds, 0.16% hits; inhibition, % at 20 µM;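 active = inhibition above about 35% when tested at 20 µM, limit read from the data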;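 also: plate controls were DMSO wells with enzyme for no effect and DMSO wells lacking enzyme for full effect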
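Test system: recombinant HKDC1 (HK5) hexokinase enzyme, produced in-house / Doses: 20 µM test compound, 1% DMSO / Timing: 90 min, room temperature / Detection: G6PDH/diaphorase-coupled fluorescence, 1 mM NADP, 100 µM resazurin, 525/613 nm / Control set: DMSO wells with and without enzyme mix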
STEP inh – STEP (human) phosphatase inhibition. P54829. recombinant STEP, OMFP fluorogenic substrate, fluorescence. inhibition, % at 20 µM. 360,000 compounds, 0.25% hits. AID 588621;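 active = inhibition at 20 µM, scaled per plate between control wells, above about 37%, limit read from the data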;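 also: 0% = DMSO with enzyme and substrate and 100% = substrate only without enzyme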
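Measure: Control-normalized % inhibition with plate pattern correction | Test system: STEP phosphatase, cell-free reaction | Medium: pH 6.0 Bis-Tris with DTT and Tween 20 | Technique: Fluorescence, 480/540 nm | Times: Reaction 20 min, ambient temperature | Doses: Single compound dose of 20 µM, 1% DMSO final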
Scp-1 inhibitor – blocks human Scp-1 phosphatase activity; Recombinant Scp1, phosphopeptide, malachite green phosphate absorbance; inhibition, % at 20 µM; 340,000 compounds, 0.88% hits; AID 493091;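 active = inhibition above about 50% at 20 µM, limit read from the data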;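 also: plate controls were DMSO wells with enzyme for no effect and wells lacking enzyme for full effect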
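Test system: SCP-1 phosphatase catalytic domain, residues 76-261 | Compound dosing: One concentration, 20 µM, with 1.0% DMSO | Schedule: 45 min room-temperature reaction, 5 min colour, 30 min stabiliser | Detection: Absorbance at 630 nm | Read-out basis: % inhibition of SCP-1 phosphate liberation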
LMPTP inh – LMPTP (human) inhibition. P24666. recombinant LMPTP-A, OMFP fluorogenic substrate, fluorescence intensity. AID 651560. inhibition, % at 20 µM. 360,000 compounds, 0.22% hits;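 active = compounds that cut the enzyme signal by at least half of the control window in the single-dose screen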;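 also: plate controls were DMSO wells with enzyme plus substrate for no effect and substrate without enzyme for full effect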
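test system = LMPTP-A | amount = 0.625 nM LMPTP-A final | reagent = fluorogenic phosphatase substrate OMFP at 400 µM final | incubation = 50 min at room temperature | benchmarks = no-enzyme low control, uninhibited high control | medium = Bis-Tris pH 6.0, DTT, detergent | signal = fluorescence intensity of OMFP turnover product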
SUMO1-SIM PPI – SUMO1-SIM interaction modulation. inhibition, % at 20 µM. 360,000 compounds, 0.33% hits. SUMO1 binding to a labelled peptide, TR-FRET, 1 h. AID 602429. P63165; in the data active = inhibition above about 37%
DNMT1 block – DNMT1 (human) enzyme inhibition; P26358; DNMT1 molecular beacon, Hinp1I cleavage, fluorescence; inhibition (reported as % activation of signal), % at 10 µM; 360,000 compounds, 0.83% hits; AID 588458; in the data active = inhibition above about 50%
Target sequence (P26358 504-1616 limits assumed): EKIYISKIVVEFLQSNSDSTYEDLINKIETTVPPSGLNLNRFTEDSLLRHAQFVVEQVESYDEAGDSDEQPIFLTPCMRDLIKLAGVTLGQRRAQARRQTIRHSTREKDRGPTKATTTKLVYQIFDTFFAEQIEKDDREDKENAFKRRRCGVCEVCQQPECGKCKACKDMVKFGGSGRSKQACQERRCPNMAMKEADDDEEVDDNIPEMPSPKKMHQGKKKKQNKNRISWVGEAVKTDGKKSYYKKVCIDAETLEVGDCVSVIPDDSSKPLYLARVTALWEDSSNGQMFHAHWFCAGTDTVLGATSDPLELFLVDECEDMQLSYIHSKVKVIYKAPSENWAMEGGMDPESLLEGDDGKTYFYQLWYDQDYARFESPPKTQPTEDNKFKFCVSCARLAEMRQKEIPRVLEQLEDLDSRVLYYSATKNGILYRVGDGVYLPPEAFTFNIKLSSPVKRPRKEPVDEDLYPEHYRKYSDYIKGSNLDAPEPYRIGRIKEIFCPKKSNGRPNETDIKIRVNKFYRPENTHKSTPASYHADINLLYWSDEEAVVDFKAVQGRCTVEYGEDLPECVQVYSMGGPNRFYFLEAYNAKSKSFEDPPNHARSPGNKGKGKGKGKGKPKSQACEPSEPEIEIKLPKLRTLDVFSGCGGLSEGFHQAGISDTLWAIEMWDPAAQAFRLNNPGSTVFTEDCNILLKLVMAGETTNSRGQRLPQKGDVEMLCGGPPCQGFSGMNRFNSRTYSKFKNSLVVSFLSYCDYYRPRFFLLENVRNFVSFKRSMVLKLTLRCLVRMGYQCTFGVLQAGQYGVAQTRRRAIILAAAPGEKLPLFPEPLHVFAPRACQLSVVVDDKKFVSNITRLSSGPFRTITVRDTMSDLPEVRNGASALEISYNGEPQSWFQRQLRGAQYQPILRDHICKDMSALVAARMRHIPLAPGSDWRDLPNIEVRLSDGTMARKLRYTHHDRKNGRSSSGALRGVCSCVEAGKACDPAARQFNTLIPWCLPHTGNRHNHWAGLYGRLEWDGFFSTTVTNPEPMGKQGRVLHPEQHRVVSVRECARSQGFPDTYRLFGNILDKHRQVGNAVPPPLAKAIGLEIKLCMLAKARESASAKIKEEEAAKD
DNMT1 inh conf – DNMT1 inhibition confirmation, single concentration; 2,300 compounds, 8% hits; shares compounds with DNMT1 block; inhibition, % at 10 µM; DNMT1 molecular beacon HinP1I cleavage, fluorescence;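 active = average inhibition of at least 30% in the single-concentration confirmation test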
Beacon interf – shows spectral interference in the DNMT1 beacon assay. shares compounds with DNMT1 block. DNMT1 molecular beacon spectral interference counterscreen, fluorescence 485/520. activation (fluorescence interference), % at 10 µM. 2,300 compounds, 1% hits. AID 602387;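 active = activation of at least 30% at 10 µM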;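 also: DNMT1 catalytic domain with a HinP1I cleavage step and a FAM/dabcyl DNA beacon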
The depositor's hits bear a star; · = not tested or not shown. The list is not random: actives were taken first. Their share in the collection is about 1.8%.

SMILES	HKDC1 inh	STEP inh	Scp-1 inhibitor	LMPTP inh	SUMO1-SIM PPI	DNMT1 block	DNMT1 inh conf	Beacon interf
O=C(COC(=O)/C=C/c1ccccc1[N+](=O)[O-])NC1CCS(=O)(=O)C1 (centres undefined)	-2	-1	-5	-1	-18	2	·	·
COc1ccc(C(=O)OCC(=O)NC2CCCCCCC2)cc1OC	3	0	-2	0	-2	6	·	·
C=CCC[C@@H](Cc1ccc(F)cc1)C(=O)OC[C@@H](Cc1c[nH]c2ccccc12)NC(=O)[C@@H](CC=C)CC(=O)N[C@H](CO)Cc1ccccc1	1	2	-11	60*	8	74*	10	9
CCN1C(=O)/C(=C/c2cn(-c3ccccc3)nc2-c2cccnc2)SC1=S	-5	1	2	-1	2	61*	4	1
COc1cc(OC)cc(-c2nc(-c3ccccc3OC)no2)c1	-1	-1	-1	0	-1	-2	·	·
O=C1C2CC=C(Cl)CC2C(=O)N1CCN1CCOCC1 (centres undefined)	-3	3	-2	-5	8	4	·	·
COc1cccc(N=Nc2c(N)[nH]n3c(=O)cc(-c4ccccc4)nc23)c1	-5	8	-9	8	-10	-14	·	·
COC(=O)c1sccc1NC(=O)c1cc(-c2cccc(C)c2)nc2ccccc12	-6	-5	7	1	-2	50*	0	-12
CCOC(=O)c1c(C)[nH]c(C(=O)OCC(=O)Nc2cc(C)c(Cl)cc2OC)c1C	-4	3	-5	0	-1	60*	1	-4
CC1(C(=O)NS(=O)(=O)C2CC2)CCCN(C(=O)c2cccc(Cl)c2)C1 (centres undefined)	·	-1	·	-2	1	65*	2	1
COc1cc(C)cc(C(=O)O)c1C1=C(O)c2cccc(O)c2C(=O)C1=O	9	6	47	4	7	66*	17	-2
Cc1ccc(/C=c2\sc3nc(-c4ccco4)nn3c2=O)o1	20	72*	81*	61*	44*	105*	0	-1
CC(=O)Nc1ccc(NC(=O)CCC(=O)OCC(=O)c2ccc(F)cc2)cc1	-1	-2	-2	0	-8	16	·	·
CCc1nc2c(OCC(=O)c3ccc(Cl)cc3Cl)cccn2c1N(C)C(=O)COc1ccccc1	·	-1	·	1	6	-6	·	·
C=CCn1c(SCC(=O)Nc2ccc3c(c2)OCO3)nnc1-c1ccccc1	-2	1	5	3	-2	52*	1	6
CON(C)S(=O)(=O)c1cccc(C(=O)Nc2ccc(S(=O)(=O)NC3=NCCCCC3)cc2)c1	-2	1	8	-2	-1	-1	·	·
O=C(NCSc1ccnc(SCNC(=O)c2ccc(F)cc2)n1)c1ccc(F)cc1	-6	6	38	0	2	52*	3	-6
CC(O)(c1cccc(F)c1)c1nc(-c2ccc(S(C)(=O)=O)cc2)cs1 (centres undefined)	·	0	·	0	1	1	·	·
N#Cc1ccc(CN2CCN(C(=O)C3CC(=O)N(c4ccc5c(c4)OCCO5)C3)CC2)cc1 (centres undefined)	·	2	·	-2	1	3	·	·
CC(CC(=O)c1ccccc1)=NCCCN=C(C)CC(=O)c1ccccc1	·	-2	·	0	2	-4	·	·
COc1cccc(N(C(=O)Cn2nnc(-c3ccc(Cl)cc3)n2)C(C(=O)NCC2CCCO2)c2ccc(C)cc2)c1 (centres undefined)	-7	0	-3	0	2	59*	2	0
COC(=O)C1=C(C(=O)OC)C(C(=O)OC)N2C=CC=CC2=C1C(=O)OC (centres undefined)	·	0	·	0	-10	-4	·	·
CC1(C(=O)NCc2cccc(C(F)(F)F)c2)CCN1CCc1ccccc1 (centres undefined)	·	2	·	-1	3	-3	·	·
COc1ccc(C(=O)N2CCC(C)(C(=O)O)C2)cc1OC (centres undefined)	·	-1	·	-2	-1	1	·	·
Cc1noc(C)c1NC(=O)N(C)C[C@@H]1Oc2ccc(NS(=O)(=O)c3c(C)noc3C)cc2C(=O)N([C@H](C)CO)C[C@H]1C	-4	3	14	-1	2	12	·	·
SMILES	HKDC1 inh	STEP inh	Scp-1 inhibitor	LMPTP inh	SUMO1-SIM PPI	DNMT1 block	DNMT1 inh conf	Beacon interf
O=C(N/N=C/c1cc(Cl)cc([N+](=O)[O-])c1O)NC12CC3CC(CC(C3)C1)C2	3	8	23	78*	-1	72*	7	-5
Cc1cccc(NC(=O)CN(C)S(=O)(=O)c2ccc3c(c2)n(C)c(=O)c(=O)n3C)c1C	-1	-3	-6	0	-4	1	·	·
CC[n+]1c(/C=C/c2ccc(N(C)C)cc2)ccc2ccccc21	1	24	13	36	-30	-1	·	·
CCOC(=O)C1(C)CCN1C(=O)c1oc2ccccc2c1C (centres undefined)	·	-1	·	-1	-1	2	·	·
Cc1cccc(OCC(=O)Nc2ccccc2N2CCN(C)CC2)c1	-7	-2	-4	-1	-3	-1	·	·
COc1cc(Cl)c(C)cc1NC(=O)CN(C)C1CCS(=O)(=O)C1 (centres undefined)	-2	0	6	0	1	-2	·	·
CCOc1ccc(C(=O)Nc2cc(-c3nc4ccccc4[nH]3)ccc2C)cc1[N+](=O)[O-]	3	3	1	2	-3	-17	·	·
CCOc1cccc(C(=O)NC(=S)Nc2ccc(N3CCCC3)cc2)c1	-2	11	7	5	-7	72*	1	2
O=C(N/N=C/c1cc(Br)c(Br)o1)c1ccc2c(c1)OCCO2	9	10	84*	35	3	72*	14	0
CCCCN1C(=O)C(CC(=O)NCCCN(C)C)CC(C(=O)N2CCCCCC2)=C1C (centres undefined)	·	·	·	-2	-1	·	·	·
O=C(COC(=O)/C=C/c1ccccc1[N+](=O)[O-])NC1CC1	-3	-4	-5	-3	-23	50*	7	11
CC(=O)c1cccc(NC(=O)CN2C(=O)C3C4C=CC(C4)C3C2=O)c1 (centres undefined)	-11	-3	0	0	-2	50*	1	1
CC1(C(=O)NS(=O)(=O)C2CC2)CCCN(C(=O)Cc2ccc3ccccc3c2)C1 (centres undefined)	·	-2	·	-1	0	0	·	·
Cn1cccc1CC(=O)N/N=C/c1cccc([N+](=O)[O-])c1	0	-2	1	0	-6	94*	3	6
O=C(O)CN=C(Nc1cc(Cl)cc(Cl)c1)NC(c1ccccc1)c1ccccc1	·	·	·	0	0	·	·	·
O=C(CSc1nc2ccccc2c2nc3ccccc3n12)NCc1ccco1	2	2	25	6	6	71*	15	1
CCCCn1c(=NC(C)=O)c(C#N)cc2c(=O)n3cccc(C)c3nc21	4	9	11	9	-4	64*	0	2
